Assay [1] has as its system Mus musculus. As to the kind of experiment: Effect on the mean body weight of mice on day 1 (pre) of swiss CD-1 mice (charles river), in groups of six dosed orally once per day for 4 days with 50 mg/kg of compound. It counts as functional. Particulars: route oral. The method in brief: (§1)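 Swiss CD-1 mice (20–25 g) in groups of six; vehicle controls in three cages of three. Compound 50 mg/kg or vehicle (2% Tween 80/saline) given by gavage each afternoon for 4 consecutive days. Body weight taken before dosing (day 1) and on the morning of day 5. Mice were then killed under halothane and heart and liver weighed, per 10 g body weight. Bonferroni t test.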

In assay [2] the test system is Mus musculus. As to the kind of experiment: Effect on the mean body weight of mice on day 5 (post) of swiss CD-1 mice (charles river), in groups of six dosed orally once per day for 4 days with 50 mg/kg of compound. Format: functional. Particulars: route oral. Summed up:
as §1

Assay [3] is filed under the species Mus musculus. As to the kind of experiment: Percent plasma glucose concentration of drug treated mice (ob/ob) relative to vehicle control animals. It counts as functional. Summed up: (§2)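 Female ob/ob mice, 10 weeks old, fed ad libitum, in groups of 7–11. Dosed po once daily for 4 days in 0.5% methyl cellulose vehicle. Decapitated the next morning; 0.1 mL blood into saline with Trasylol and EDTA; plasma glucose by autoanalyzer. Reciprocal-transformed (y = 160/x) harmonic mean given as % of vehicle. Bonferroni-adjusted comparisons.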

In assay [4] the test system is Mus musculus. As to the kind of experiment: Effect on the mean heart weight of mice on day 1 (pre) of swiss CD-1 mice (charles river), in groups of six dosed orally once per day for 4 days with 50 mg/kg of compound; expressed as mg/10 g body weight. Format: functional. Particulars: route oral.
Assay [5] has as its system Mus musculus. As to the kind of experiment: Effect on the mean liver weight of mice on day 1 (pre) of swiss CD-1 mice (charles river), in groups of six dosed orally once per day for 4 days with 50 mg/kg of compound; expressed as mg/10 g body weight. Format: functional. Particulars: route oral.
Assay [6] concerns Mus musculus. As to the kind of experiment: Effect on the mean body weight of mice on day 1 (pre) of swiss CD-1 mice (charles river), in groups of six dosed orally once per day for 4 days with 50 mg/kg of compound; […]. Particulars: route oral. Format: functional.
For assay [7], the system named is Mus musculus. As to the kind of experiment: Percent plasma glucose concentration of drug treated mice (ob/ob) relative to vehicle control animals following 75 mg/kg administration. Format: functional. Summed up:
as §2

For assay [8], the system named is Mus musculus. As to the kind of experiment: Percent plasma glucose concentration of drug treated mice (ob/ob) relative to vehicle control animals was determined at the dose of 75 mg/kg.

Structures are written as SMILES.

Consider 13 compounds from ChEMBL document CHEMBL1125399, “Perfluorocarbon-based antidiabetic agents” (1992).

As for `O=C(Nc1ccncc1)C(F)(F)C(F)(F)C(F)(F)C(F)(F)C(F)(F)C(F)(F)C(F)(F)F`, the Body weight with Mus musculus [1] was 30.7 g; in the assay on Mus musculus [2], 32.4 g. In the assay filed under Mus musculus [3], this compound returned an Activity of 66%. The compound also showed a Heart weight in the assay with Mus musculus [4] of 39 mg 10g-1. Besides, the Liver weight in the assay on Mus musculus [5] stood at 1.08 g 10g-1.
As to `O=C(Nc1ccc(Cc2nn[nH]n2)cc1)C(F)(F)C(F)(F)C(F)(F)C(F)(F)C(F)(F)C(F)(F)C(F)(F)F`, the Body weight was determined as 30.5 g in the assay on Mus musculus [1] and 31.4 g with Mus musculus [2]. The Activity in the assay filed under Mus musculus [3] came to 66%. In the assay with Mus musculus [4], this compound gave a Heart weight of 39 mg 10g-1. Besides, the Liver weight with Mus musculus [5] turned out to be 1.25 g 10g-1.
Take `Cl.Nc1ccc(Cc2nn[nH]n2)cc1`: the Body weight amounted to 29.8 g in the assay with Mus musculus [6] and 30.1 g in the assay with Mus musculus [2]. The compound also showed an Activity in the assay with Mus musculus [7] of 93%. Further, the Heart weight in the assay with Mus musculus [4] worked out at 43 mg 10g-1. For the same compound, the Liver weight in the assay with Mus musculus [5] was found to be 0.591 g 10g-1.
As for `CN(C(=O)C(F)(F)C(F)(F)C(F)(F)C(F)(F)C(F)(F)C(F)(F)C(F)(F)F)c1ccc(Cc2nnnn2C)cc1`, the figures for the Body weight with Mus musculus [1] and in the assay with Mus musculus [2] were 29.9 g and 31.1 g, respectively. For the same compound, the Activity in the assay listed under Mus musculus [3] was 67%. Also, the Heart weight in the assay with Mus musculus [4] was 41 mg 10g-1. Besides, the Liver weight in the assay on Mus musculus [5] came to 0.942 g 10g-1.
Consider `O=C(Nc1ccc(Cc2nn[n-]n2)cc1)C(F)(F)C(F)(F)C(F)(F)F.[Na+]`, for which the Activity in the assay with Mus musculus [8] came out at 67%.
Consider `CCCCCCC(F)(F)C(=O)Nc1ccc(Cc2nn[nH]n2)cc1`, for which the Body weight was determined as 30.4 g in the assay on Mus musculus [1] and 31.7 g in the assay on Mus musculus [2]. This compound gave an Activity in the assay on Mus musculus [7] of 80%. The compound also showed a Heart weight with Mus musculus [4] of 43 mg 10g-1. In addition, in the assay on Mus musculus [5], the Liver weight was determined as 0.671 g 10g-1.
Turning to `FC(F)(F)C(F)(F)C(F)(F)C(F)(F)C(F)(F)C(F)(F)C(F)(F)CNc1ccc(Cc2nn[nH]n2)cc1`, the Body weight worked out at 30.3 g with Mus musculus [1] and 31.2 g in the assay on Mus musculus [2]. Further, the Activity in the assay with Mus musculus [7] worked out at 57%. The Heart weight with Mus musculus [4] is recorded as 39 mg 10g-1. Further, the Liver weight in the assay on Mus musculus [5] was determined as 0.856 g 10g-1.
Regarding `O=C(Nc1ccc(Cc2nnn(Cc3ccccc3)n2)cc1)C(F)(F)C(F)(F)C(F)(F)C(F)(F)C(F)(F)C(F)(F)C(F)(F)F`, the results for the Body weight in the assay with Mus musculus [1] and with Mus musculus [2] were 30.3 g and 31.4 g, respectively. In addition, the Activity in the assay listed under Mus musculus [3] turned out to be 68%. Besides, the Heart weight in the assay with Mus musculus [4] came to 41 mg 10g-1. For the same compound, the Liver weight with Mus musculus [5] came out at 0.787 g 10g-1.
For `CCCCN(Cc1ccccc1)C(=O)C(F)(F)C(F)(F)C(F)(F)C(F)(F)C(F)(F)C(F)(F)C(F)(F)F`, the results for the Body weight in the assay on Mus musculus [1] and with Mus musculus [2] were 30.8 g and 31.1 g, respectively. The same compound had an Activity in the assay on Mus musculus [7] of 61%. Further, the Heart weight in the assay on Mus musculus [4] was found to be 40 mg 10g-1. The Liver weight in the assay on Mus musculus [5] turned out to be 1.18 g 10g-1.
`O=C(Nc1ccc(-c2nn[nH]n2)cc1)C(F)(F)C(F)(F)C(F)(F)F` gave an Activity with Mus musculus [7] of 75%.
With `O=C(N(Cc1ccccc1)c1ccc(Cc2nn[nH]n2)cc1)C(F)(F)C(F)(F)C(F)(F)C(F)(F)C(F)(F)C(F)(F)C(F)(F)C(F)(F)F`, the Body weight in the assay on Mus musculus [1] was determined as 29.8 g; with Mus musculus [2], 31.3 g. Also, the Activity in the assay listed under Mus musculus [3] came out at 55%. Moreover, the Heart weight in the assay with Mus musculus [4] is given as 39 mg 10g-1. In the assay on Mus musculus [5], the Liver weight came to 1.11 g 10g-1.
For `O=C(O)C(F)(F)C(F)(F)C(F)(F)C(F)(F)C(F)(F)C(F)(F)C(F)(F)C(F)(F)F`, in the assay with Mus musculus [7], the Activity was determined as 124%.
Consider `CCCCCCCC(=O)NNC(=O)C(F)(F)C(F)(F)C(F)(F)C(F)(F)C(F)(F)C(F)(F)C(F)(F)F`, for which the Body weight in the assay on Mus musculus [1] and in the assay with Mus musculus [2] was 30.6 g in each case. Further, the Activity in the assay on Mus musculus [7] is listed as 74%. In the assay with Mus musculus [4], this compound registered a Heart weight of 37 mg 10g-1. Moreover, the Liver weight in the assay on Mus musculus [5] turned out to be 1.44 g 10g-1.
